Measured values as given in ChEMBL document CHEMBL3259723, “Membrane active vancomycin analogues: a strategy to combat bacterial resistance” (J Med Chem, 2014).
Activity calls are given as the source filed them. The rule behind the calls is not given here.

Tests used:
Staphylococcus aureus [1] = test: Antibacterial activity against methicillin-sensitive Staphylococcus aureus MTCC 737 assessed as growth inhibition by broth microdilution method; assay type: functional
Procedure, shortened: (§1)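 Broth microdilution per CLSI; compounds serially diluted in autoclaved water. Bacteria grown 6 h in suitable media, diluted to 10⁵ CFU/mL; compound added to bacterial suspension, incubated at 37 °C, OD600 read. Triplicate wells, experiment done at least twice; mean OD versus concentration sigmoidally fitted, MIC taken where OD equals no-bacteria control.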

Staphylococcus aureus [2] = test: Antibacterial activity against methicillin-resistant Staphylococcus aureus ATCC 33591 assessed as growth inhibition by broth microdilution method; assay type: functional
Procedure, shortened: (§2)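 Broth microdilution per CLSI; compounds serially diluted in sterile water, added to bacteria at 10^5 CFU/mL (diluted from 6 h cultures). Incubated at 37 °C, OD600 read. Triplicate wells, experiment done at least twice. Mean OD plotted against concentration and fitted sigmoidally; MIC taken where OD matches the no-bacteria control.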

Staphylococcus aureus [3] = test: Antibacterial activity against vancomycin-intermediate-resistant Staphylococcus aureus assessed as growth inhibition by broth microdilution method; assay type: functional; procedure, shortened: as §2
Enterococcus faecium [4] = test: Antibacterial activity against vancomycin-sensitive Enterococcus faecium ATCC 19634 assessed as growth inhibition by broth microdilution method; assay type: functional; procedure, shortened: as §1
Enterococcus faecium [5] = test: Antibacterial activity against vancomycin-resistant VanA phenotype of Enterococcus faecium ATCC 51559 assessed as growth inhibition by broth microdilution method; assay type: functional; procedure, shortened: as §2
Staphylococcus aureus [6] = test: Antibacterial activity against methicillin-resistant Staphylococcus aureus ATCC 33591 assessed as induction of membrane depolarization at 10 uM measured for 10 mins by DiSC3(5) dye-based spectrofluorometric analysis; assay type: functional, organism-based
Procedure, shortened: (§3)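 Membrane potential assay with DiSC3(5): dye added to cells until maximal uptake, seen as a fluorescence minimum (about 10 min). Compounds then added and depolarization followed as the fluorescence increase over a further 10 min.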

Enterococcus faecium [7] = test: Antibacterial activity against vancomycin-resistant VanA phenotype of Enterococcus faecium ATCC 51559 assessed as induction of membrane depolarization at 10 uM measured for 10 mins by DiSC3(5) dye-based spectrofluorometric analysis; assay type: functional, organism-based; procedure, shortened: as §3
Staphylococcus aureus [8] = test: Antibacterial activity against methicillin-resistant Staphylococcus aureus ATCC 33591 assessed as induction of cytoplasmic membrane permeabilization at 10 uM measured for 10 mins by propidium iodide uptake assay; assay type: functional, organism-based
Procedure, shortened: (§4)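 Mid-log (6 h) cells harvested at 4 °C, washed and resuspended in PBS pH 7.2. Compound added to cells with 10 μM propidium iodide. Fluorescence (ex 535/em 617 nm) monitored 10 min at RT; the rise in PI fluorescence taken as inner membrane permeabilization.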

Enterococcus faecium [9] = test: Antibacterial activity against vancomycin-resistant VanA phenotype of Enterococcus faecium ATCC 51559 assessed as induction of cytoplasmic membrane permeabilization at 10 uM measured for 10 mins by propidium iodide uptake assay; assay type: functional, organism-based; procedure, shortened: as §4
Enterococcus faecium [10] = test: Antibacterial activity against vancomycin-resistant VanA phenotype of Enterococcus faecium ATCC 51559 assessed as leakage of intracellular potassium ion at 10 uM measured for 10 mins by PBFI-AM dye-based spectrofluorometric analysis; assay type: functional, organism-based
Procedure, shortened: (§5)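 Mid-log (6 h) cells washed twice and resuspended in 10 mM HEPES pH 7.2 with 0.5% glucose. Signal stabilized 60 s at RT, then 1 μM PBFI-AM added and a 2 min baseline recorded before compound.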

Staphylococcus aureus [11] = test: Antibacterial activity against methicillin-resistant Staphylococcus aureus ATCC 33591 assessed as induction of membrane depolarization measured at < 3 mins by DiSC3(5) dye-based spectrofluorometric analysis; assay type: functional, organism-based; procedure, shortened: as §3
Enterococcus faecium [12] = test: Antibacterial activity against vancomycin-resistant VanA phenotype of Enterococcus faecium ATCC 51559 assessed as induction of membrane depolarization measured at < 3 mins by DiSC3(5) dye-based spectrofluorometric analysis; assay type: functional, organism-based; procedure, shortened: as §3
Staphylococcus aureus [13] = test: Antibacterial activity against methicillin-resistant Staphylococcus aureus ATCC 33591 assessed as induction of cytoplasmic membrane permeabilization measured within 5 mins by propidium iodide uptake assay; assay type: functional, organism-based; procedure, shortened: as §4
Staphylococcus aureus [14] = test: Antibacterial activity against methicillin-resistant Staphylococcus aureus ATCC 33591 assessed as leakage of intracellular potassium ion at 10 uM measured for 10 mins by PBFI-AM dye-based spectrofluorometric analysis relative to control; assay type: functional; procedure, shortened: as §5
Staphylococcus aureus [15] = test: Bacteriostatic activity against methicillin-resistant Staphylococcus aureus ATCC 33591 measured over 24 hrs; assay type: functional, organism-based
Procedure, shortened: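 MRSA in yeast-dextrose broth, starting inoculum 1.6 × 10^8 CFU/mL. […] Samples taken at 0, 1, 2, 3, 6 and 24 h, diluted 10-fold serially in saline and plated on yeast-dextrose agar. Colonies counted after 24 h at 37 °C; log10 CFU/mL reported.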

Staphylococcus aureus [16] = test: Bactericidal activity against methicillin-resistant Staphylococcus aureus ATCC 33591 infected in 90% human whole blood at 3.6 uM after 3 hrs; assay type: functional, organism-based
Procedure, shortened: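 MRSA (30 μL of 10^6 CFU/mL in 0.9% saline) mixed with compound at 3.6 μM and 270 μL fresh human whole blood. Incubated 3 h at 37 °C.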

Staphylococcus aureus [17] = test: Antibacterial activity against methicillin-resistant Staphylococcus aureus ATCC 33591 assessed as growth inhibition measured after 20 serial passages; assay type: functional, organism-based
Procedure, shortened: (§6)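 Serial passage: the MIC assay is run against MRSA, then cells from the one-half-MIC well of the previous assay are harvested and inoculated into fresh yeast-dextrose broth for the next MIC assay after 24 h incubation. Repeated for […] passages; MIC plotted against passage number and fold increase in MIC determined.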

Staphylococcus aureus [18] = test: Ratio of MIC for methicillin-resistant Staphylococcus aureus ATCC 33591 measured after 52 serial passages to MIC for methicillin-resistant Staphylococcus aureus ATCC 33591; assay type: functional; procedure, shortened: as §6
Staphylococcus aureus [19] = test: Antibacterial activity against methicillin-resistant Staphylococcus aureus ATCC 33591 infected in CD-1 mouse neutropenic thigh infection model assessed as reduction of bacterial burden in thigh at 12 mg/kg, iv bid administered as 12 hrs interval measured after 24 hrs; assay type: functional, organism-based; design: dose 12 mg/kg
Procedure, shortened: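 Neutropenic mouse thigh model: about 50 μL MRSA inoculum injected into the thigh. About 1 h later, iv treatment twice at 12 h intervals with saline, vancomycin or compound at 12 mg/kg. At 24 h, thigh homogenate dilutions plated and incubated overnight at 37 °C; titer expressed as log10 CFU/g thigh.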

Row | Compound | MIC (Staphylococcus aureus [1]) | MIC (Staphylococcus aureus [2]) | MIC (Staphylococcus aureus [3]) | MIC (Enterococcus faecium [4]) | MIC (Enterococcus faecium [5]) | Activity (Staphylococcus aureus [6]) | Activity (Enterococcus faecium [7]) | Activity (Staphylococcus aureus [8]) | Activity (Enterococcus faecium [9]) | Activity (Enterococcus faecium [10]) | Activity (Staphylococcus aureus [14]) | other results
1 | CC[N+](C)(C)CCCNC(=O)[C@H]1NC(=O)[C@H]2NC(=O)[C@H](NC(=O)[C@@H]3NC(=O)[C@H](CC(N)=O)NC(=O)[C@H](NC(=O)[C@@H](CC(C)C)NC)[C@H](O)c4ccc(c(Cl)c4)Oc4cc3cc(c4O[C@@H]3O[C@H](CO)[C@@H](O)[C@H](O)[C@H]3O[C@H]3C[C@](C)(N)[C@H](O)[C@H](C)O3)Oc3ccc(cc3Cl)[C@H]2O)c2ccc(O)c(c2)-c2c(O)cc(O)cc21 | 0.39 µM | 2.42 µM | 1.3 µM | 0.45 µM | > 100 µM | inactive | inactive | inactive | inactive | inactive |  | 
2 | CN[C@H]1C(=O)N[C@@H]2Cc3ccc(cc3)Oc3cc4cc(c3O[C@@H]3O[C@H](C(=O)O)[C@@H](O)[C@H](O)[C@H]3NC(=O)CCCCCCCCC(C)C)Oc3ccc(cc3Cl)[C@@H](O)[C@@H]3NC(=O)[C@H](NC(=O)[C@@H]4NC(=O)[C@@H](NC2=O)c2cc(cc(O)c2Cl)Oc2cc1ccc2O)c1ccc(O)c(c1)-c1c(O[C@H]2O[C@H](CO)[C@@H](O)[C@H](O)[C@@H]2O)cc(O)cc1[C@@H](C(=O)NCCCN(C)C)NC3=O [DALBAVANCIN] |  |  |  |  |  |  |  |  |  |  |  | MIC90 (Staphylococcus aureus [1]): 0.04 µM; MIC90 (Staphylococcus aureus [2]): 0.04 µM; MIC90 (Enterococcus faecium [4]): 0.08 µM; MIC90 (Enterococcus faecium [5]): > 18 µM
3 | CCCCCCCCCC[N+](C)(C)CCCNC(=O)[C@H]1NC(=O)[C@H]2NC(=O)[C@H](NC(=O)[C@@H]3NC(=O)[C@H](CC(N)=O)NC(=O)[C@H](NC(=O)[C@@H](CC(C)C)NC)[C@H](O)c4ccc(c(Cl)c4)Oc4cc3cc(c4O[C@@H]3O[C@H](CO)[C@@H](O)[C@H](O)[C@H]3O[C@H]3C[C@](C)(N)[C@H](O)[C@H](C)O3)Oc3ccc(cc3Cl)[C@H]2O)c2ccc(O)c(c2)-c2c(O)cc(O)cc21 | 0.31 µM | 0.31 µM | 0.3 µM | 0.2 µM | 3 µM |  |  |  | Active | Active | Active | Activity (Staphylococcus aureus [11]): Dose-dependent effect; Activity (Enterococcus faecium [12]): Dose-dependent effect; Activity (Staphylococcus aureus [13]): Dose-dependent effect
4 | CCCC[N+](C)(C)CCCNC(=O)[C@H]1NC(=O)[C@H]2NC(=O)[C@H](NC(=O)[C@@H]3NC(=O)[C@H](CC(N)=O)NC(=O)[C@H](NC(=O)[C@@H](CC(C)C)NC)[C@H](O)c4ccc(c(Cl)c4)Oc4cc3cc(c4O[C@@H]3O[C@H](CO)[C@@H](O)[C@H](O)[C@H]3O[C@H]3C[C@](C)(N)[C@H](O)[C@H](C)O3)Oc3ccc(cc3Cl)[C@H]2O)c2ccc(O)c(c2)-c2c(O)cc(O)cc21 | 0.37 µM | 0.6 µM | 1.14 µM | 0.31 µM | > 100 µM | inactive | inactive | inactive | inactive | inactive |  | 
5 | CCCCCCCCCCCCCCNCCCNC(=O)[C@H]1NC(=O)[C@H]2NC(=O)[C@H](NC(=O)[C@@H]3NC(=O)[C@H](CC(N)=O)NC(=O)[C@H](NC(=O)[C@@H](CC(C)C)NC)[C@H](O)c4ccc(c(Cl)c4)Oc4cc3cc(c4O[C@@H]3O[C@H](CO)[C@@H](O)[C@H](O)[C@H]3O[C@H]3C[C@](C)(N)[C@H](O)[C@H](C)O3)Oc3ccc(cc3Cl)[C@H]2O)c2ccc(O)c(c2)-c2c(O)cc(O)cc21 | 0.55 µM | 0.61 µM | 1 µM | 0.4 µM | 5 µM |  | inactive |  | inactive | inactive |  | 
6 | CN[C@H](CC(C)C)C(=O)N[C@H]1C(=O)N[C@@H](CC(N)=O)C(=O)N[C@H]2C(=O)N[C@H]3C(=O)N[C@H](C(=O)N[C@H](C(=O)O)c4cc(O)cc(O)c4-c4cc3ccc4O)[C@H](O)c3ccc(c(Cl)c3)Oc3cc2cc(c3O[C@@H]2O[C@H](CO)[C@@H](O)[C@H](O)[C@H]2O[C@H]2C[C@](C)(N)[C@H](O)[C@H](C)O2)Oc2ccc(cc2Cl)[C@H]1O [VANCOMYCIN] | 0.63 µM | 0.63 µM | 13 µM | 0.6 µM | 750 µM | inactive | inactive | inactive | inactive |  | 100% | Activity (Staphylococcus aureus [15]): Dose-dependent effect; Activity (Staphylococcus aureus [16]): Active; Activity (Staphylococcus aureus [17]): Active; Ratio (Staphylococcus aureus [18]): >20; Activity (Staphylococcus aureus [19]): Active
7 | CCCCCCCCCCNCCN[C@@]1(C)C[C@H](O[C@H]2[C@H](Oc3c4cc5cc3Oc3ccc(cc3Cl)[C@@H](O)[C@@H](NC(=O)[C@@H](CC(C)C)NC)C(=O)N[C@@H](CC(N)=O)C(=O)N[C@H]5C(=O)N[C@H]3C(=O)N[C@H](C(=O)N[C@H](C(=O)O)c5cc(O)c(CNCP(=O)(O)O)c(O)c5-c5cc3ccc5O)[C@H](O)c3ccc(c(Cl)c3)O4)O[C@H](CO)[C@@H](O)[C@@H]2O)O[C@@H](C)[C@H]1O [TELAVANCIN] |  |  |  |  |  |  |  |  |  |  |  | MIC90 (Staphylococcus aureus [1]): 0.3 µM; MIC90 (Staphylococcus aureus [2]): 0.3 µM; MIC90 (Enterococcus faecium [4]): 0.15 µM; MIC90 (Enterococcus faecium [5]): 4 µM
8 | CN[C@H](CC(C)C)C(=O)N[C@H]1C(=O)N[C@@H](CC(N)=O)C(=O)N[C@H]2C(=O)N[C@H]3C(=O)N[C@H](C(=O)N[C@H](C(=O)NCCCN(C)C)c4cc(O)cc(O)c4-c4cc3ccc4O)[C@H](O)c3ccc(c(Cl)c3)Oc3cc2cc(c3O[C@@H]2O[C@H](CO)[C@@H](O)[C@H](O)[C@H]2O[C@H]2C[C@](C)(N)[C@H](O)[C@H](C)O2)Oc2ccc(cc2Cl)[C@H]1O | 0.62 µM | 0.61 µM | 1.47 µM | 0.63 µM | > 100 µM | inactive | inactive | inactive | inactive | inactive |  | 
9 | CCCCCCCCCCCCCC[N+](C)(C)CCCNC(C)=O |  |  |  |  |  |  | inactive |  | inactive | inactive |  | 
10 | CCCCCCCCCCCCCCCCCC[N+](C)(C)CCCNC(=O)[C@H]1NC(=O)[C@H]2NC(=O)[C@H](NC(=O)[C@@H]3NC(=O)[C@H](CC(N)=O)NC(=O)[C@H](NC(=O)[C@@H](CC(C)C)NC)[C@H](O)c4ccc(c(Cl)c4)Oc4cc3cc(c4O[C@@H]3O[C@H](CO)[C@@H](O)[C@H](O)[C@H]3O[C@H]3C[C@](C)(N)[C@H](O)[C@H](C)O3)Oc3ccc(cc3Cl)[C@H]2O)c2ccc(O)c(c2)-c2c(O)cc(O)cc21.O=C([O-])C(F)(F)F | 5.03 µM |  | 0.92 µM |  | 1.9 µM |  |  |  | Active | Active | 99% | Activity (Staphylococcus aureus [11]): Dose-dependent effect; Activity (Enterococcus faecium [12]): Dose-dependent effect; Activity (Staphylococcus aureus [13]): Dose-dependent effect
